Laboratory results published in ChEMBL document CHEMBL1671838, “Discovery of MK-1220: A Macrocyclic Inhibitor of Hepatitis C Virus NS3/4A Protease with Improved Preclinical Plasma Exposure” (ACS Med Chem Lett, 2011).

Assays:
Hepatitis C virus [1] = test: Antiviral activity against HCV1b con1 infected in human HuH7 cells assessed as inhibition of viral replication after 24 hrs in presence of 10% fetal bovine serum; assay type: functional, organism-based, Hepacivirus hominis; conditions: Con1, Huh-7, 24 h
Summary of the method: (§1)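 Cell-based HCV replicon assay giving IC50. Genotype 1b replicon run with 10% fetal bovine serum or with 50% normal human serum. Genotype 2a replicon run with 10% FBS.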

Hepatitis C virus [2] = test: Antiviral activity against HCV1b con1 infected in human HuH7 cells assessed as inhibition of viral replication after 24 hrs in presence of 50% normal human serum; assay type: functional, organism-based, Hepacivirus hominis; conditions: Con1, Huh-7, 24 h; summary of the method: as §1
[3] = Inhibition of HCV NS3/4A protease expressed Escherichia coli after 1 hr by time-resolved fluorescence assay; parameters: species or system Hepacivirus hominis
Summary of the method: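 Binding assay against genotype 1b HCV NS3/4A protease, read by time-resolved fluorescence; potency expressed as Ki.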

[4] = Drug level in Sprague-Dawley rat liver at 5 mg/kg, po after 4 hrs; assay type: ADME, organism-based; parameters: dose 5 mg/kg, route oral; conditions: read-out: Drug uptake
Summary of the method: (§2)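 Rat PK screen: 5 mg/kg given orally in PEG400, n = 2; plasma AUC calculated from a 4 h experiment, and liver concentration measured at 4 h after dosing.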

[5] = AUC in Sprague-Dawley rat plasma at 5 mg/kg, po after 4 hrs; assay type: ADME, organism-based; parameters: time < 4 hr, dose 5 mg/kg, route oral; summary of the method: as §2
Hepatitis C virus [6] = test: Antiviral activity against HCV2a infected in human HuH7 cells assessed as inhibition of viral replication after 24 hrs in presence of 10% fetal bovine serum; assay type: functional, organism-based, Hepacivirus hominis; conditions: genotype 2a, Huh-7, 24 h; summary of the method: as §1

Compound	IC50 (Hepatitis C virus [1]) [nM]	IC50 (Hepatitis C virus [2]) [nM]	Ki [3] [nM]	concentration at 4 h [4] [µM]	AUC at 4 h [5] [µM·h]	IC50 (Hepatitis C virus [6]) [nM]
C=C[C@@H]1C[C@]1(NC(=O)[C@@H]1C[C@@H]2CN1C(=O)[C@H](C(C)(C)C)NC(=O)OCCCCCc1cc(CC)c3ccnc(c3c1)O2)C(=O)NS(=O)(=O)C1CC1	2.5	90	0.14	12.5	2.1	
C=C[C@@H]1C[C@]1(NC(=O)[C@@H]1C[C@@H]2CN1C(=O)[C@H](C1Cc3ccccc3C1)NC(=O)OCCC/C=C/c1ccc3ccnc(c3c1)O2)C(=O)NS(=O)(=O)C1CC1	5	20	0.07	4.5	0.15	
C=C[C@@H]1C[C@]1(NC(=O)[C@@H]1C[C@@H]2CN1C(=O)[C@H](C1CCCCC1)NC(=O)OCCC/C=C/c1ccc3ccnc(c3c1)O2)C(=O)NS(=O)(=O)C1CC1	2.5	78	0.063	46.9	0.67	
C=C[C@@H]1C[C@]1(NC(=O)[C@@H]1C[C@@H]2CN1C(=O)[C@H](C(C)(C)C)NC(=O)OCCCCCc1cc3c(nccc3cc1OC)O2)C(=O)NS(=O)(=O)C1CC1	3	113	0.04	3	9.6	
C=C[C@@H]1C[C@]1(NC(=O)[C@@H]1C[C@@H]2CN1C(=O)[C@H](C(C)(C)C)NC(=O)OCCC/C=C/c1ccc3ccnc(c3c1)O2)C(=O)NS(=O)(=O)C1CC1	4.5	14	0.04	18.6	0.36	
C=C[C@@H]1C[C@]1(NC(=O)[C@@H]1C[C@@H]2CN1C(=O)[C@H](C1CCCC1)NC(=O)OCCCCCc1cc3c(nccc3cc1OC)O2)C(=O)NS(=O)(=O)C1CC1	2	80	0.03	8	18.1	
C=C[C@@H]1C[C@]1(NC(=O)[C@@H]1C[C@@H]2CN1C(=O)[C@H](C1CCOCC1)NC(=O)OCCC/C=C/c1ccc3ccnc(c3c1)O2)C(=O)NS(=O)(=O)C1CC1	9	20	0.07	< 0.2	0.5	
C=C[C@@H]1C[C@]1(NC(=O)[C@@H]1C[C@@H]2CN1C(=O)[C@H](C(C)(C)C)NC(=O)OCCCCCc1cc(OC)c3ccnc(c3c1)O2)C(=O)NS(=O)(=O)C1CC1	2.7	35	0.04	33.2	17.7	
C=C[C@@H]1C[C@]1(NC(=O)[C@@H]1C[C@@H]2CN1C(=O)[C@H](C1CCCC1)NC(=O)OCC(C)(C)CCCc1ccc3ccnc(c3c1)O2)C(=O)NS(=O)(=O)C1CC1	2	10	0.02	16	0.18	11
C=C[C@@H]1C[C@]1(NC(=O)[C@@H]1C[C@@H]2CN1C(=O)[C@H](c1ccccc1)NC(=O)OCCCCCc1ccc3ccnc(c3c1)O2)C(=O)NS(=O)(=O)C1CC1			1			
C=C[C@@H]1C[C@]1(NC(=O)[C@@H]1C[C@@H]2CN1C(=O)[C@H](C1CCOCC1)NC(=O)OCCCCCc1ccc3ccnc(c3c1)O2)C(=O)NS(=O)(=O)C1CC1	15	34	0.07	0.09	0.8	
C=C[C@@H]1C[C@]1(NC(=O)[C@@H]1C[C@@H]2CN1C(=O)[C@H](Cc1ccccc1)NC(=O)OCCC/C=C/c1ccc3ccnc(c3c1)O2)C(=O)NS(=O)(=O)C1CC1	3		0.65	10	0.43	
C=C[C@@H]1C[C@]1(NC(=O)[C@@H]1C[C@@H]2CN1C(=O)[C@H](C(C)(C)C)NC(=O)OCCCCCc1cc(C(F)(F)F)c3ccnc(c3c1)O2)C(=O)NS(=O)(=O)C1CC1	21	410	0.25			
